Source: publication PMC5854750 (European Journal of Drug Metabolism and Pharmacokinetics, 2017)

Legend:
[1] = cited from earlier work
healthy male volunteers [2] = test: Single-rising dose; format: in vivo, human
[3] = SRD component: plasma and urine pharmacokinetics; format: in vivo, human
healthy male volunteers [4] = test: BA/FE component: safety and tolerability; format: in vivo, human; conditions: Part 2 (BA/FE), 25 mg, six of 11 subjects
Method in brief: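 Open-label, randomised three-way crossover in 12 healthy men (18–45 y, BMI 18.5–29.9 kg/m2). Each received single oral 25 mg doses: tablet fasted, tablet after a standardised high-fat, high-calorie meal, and 5-mg/mL solution fasted, in one of six sequences. Washout between periods was at least 14 days. Safety was monitored to Day 9 of each period, with spontaneous AEs recorded by onset, end time and intensity.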

[5] = Bioavailability/food effect; format: in vivo; conditions: male, human, plasma, oral, 25 mg, Median t max
Method in brief: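 Healthy men (18–45 y, BMI 18.5–29.9 kg/m2) in a randomised crossover received single oral 25 mg doses as tablet fasted, tablet after a high-fat, high-calorie meal, or 5-mg/mL solution fasted. Washout was at least 14 days, and PK sampling ran to Day 9 per period. Plasma was assayed by validated LC-MS/MS over 1.00–1000 nM (linear calibration, 1/x² weighting, QC in K3-EDTA plasma). Adjusted gMean ratios are reported with 90% CI.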

In the case of C[C@@H](Oc1ccc(S(C)(=O)=O)cc1C(=O)N1C[C@@H]2C[C@]2(c2cc(C(F)(F)F)on2)C1)C(F)(F)F [BI 425809], the “Biopharmaceutics Classification System class” value [1] is given as “Class II”, the Permeability [1] is given as “high” and the “Subjects with at least one AE assessed as related to treatment” value (from here on “Subjects with at least one AE assessed”) (healthy male volunteers [2]; Part 1 (SRD), 27 of 72 subjects (includes placebo subjects)) is given as 37.5%. The “Changes from baseline of QTcF interval, QT interval or heart rate vs placebo” value (healthy male volunteers [2]; Part 1, any of the doses tested) was “no statistically relevant differences”, the “Colour discrimination and visual acuity tests” value (healthy male volunteers [2]; SRD) was “no changes from baseline” and the “Incidence of AEs” value (healthy male volunteers [2]; SRD, 0.5-mg group) was 16.7%. The “Incidence of AEs” value (healthy male volunteers [2]; SRD, 150-mg group) was 100%, the “Subjects with eye disorder AE (photopsia, blurred vision or chromatopsia)” value (healthy male volunteers [2]; SRD, 150-mg group, n = 6) was “all six subjects” and the “Subjects with at least one AE” value (healthy male volunteers [2]; SRD, all BI 425809 doses 0.5–150 mg, 34/54 subjects) was 63.0%. The “Bond–Lader VAS scores of other items (calmness, contentment, external and internal perception)” value (healthy male volunteers [2]; SRD, dose levels of 100 and 150 mg) was “increased”, the “Bond and Lader VAS and Bowdle VAS scores for subjective feelings of sedation” value (healthy male volunteers [2]; SRD, doses of 10 mg and greater) was “increase” and the “Subjects with abnormalities on the Amsler grid test” value (healthy male volunteers [2]; SRD, one each at 25 and 100 mg) was “two subjects”. The Maximally tolerated dose (healthy male volunteers [2]; SRD, single oral dose, escalation terminated owing to dose-limiting AEs) was 150 mg, the ECG findings (healthy male volunteers [2]; both parts) was “No clinically relevant abnormal findings” and the Neurological examination findings (healthy male volunteers [2]; both parts) was “No clinically relevant abnormal findings”. For the same molecule, the “Subjects with at least one AE assessed” value (healthy male volunteers [2]; both parts, 33/83 subjects (includes placebo subjects)) was 39.8%, the “Changes in laboratory parameters, hormone levels, haematology or vital signs” value (healthy male volunteers [2]; either part of the study) was “no clinically relevant changes” and the “Time to disappearance of headache” value (healthy male volunteers [2]; first day of dosing) was at most 12 h. The Tolerability (healthy male volunteers [2]; single dose, anticipated therapeutic dose range of 5–25 mg) was “generally well-tolerated”, the Fractional renal excretion ([3]; SRD, similar across all dose groups) was 5% and the Tmax ([3]; male, human, plasma, oral) was about 0.75 h. For the same molecule, the half-life ([3]; male, human, plasma, oral) was 32.5 to 47 h, the “Subjects with at least one AE assessed” value (healthy male volunteers [4]) was 54.5% and the Tmax ([5]; 25-mg solution, fasted) was 0.875 h. The Tmax ([5]; 25-mg tablet, fasted) was 4 h and the Tmax ([5]; 25-mg tablet, fed) was 1.77 h.
